Test results taken from paper PMC4451255 (Bioorganic & medicinal chemistry, 2015).
Positions count from the first letter of the chain named.

Tests used:
P720C/H755C PTPH-1 [1] = assay: FlAsH inhibition of purified PTP catalytic domain, pNPP assay; assay type: biochemical, human; conditions: purified enzyme 50 nM, one equivalent of FlAsH
Outline: (§1)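 His6-tagged PTP catalytic domains (50 nM) are pre-incubated 120 min at 37 °C with test compound or DMSO (1% v/v). Activity is then assayed at 37 °C with pNPP at each enzyme's previously determined KM in 50 mM 3,3-dimethylglutarate pH 7.0, 1 mM EDTA, 50 mM NaCl. The reaction is quenched with NaOH and A405 read. Activity is normalized to DMSO-only control, triplicate, ≥3 independent experiments.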

wild-type PTP1B [2] = assay: as above; assay type: biochemical, human; conditions: purified enzyme 50 nM, 120-minute pre-incubation
Outline: as §1

P2285C/Q2320C FAP-1 [3] = assay: as above; assay type: biochemical, human; conditions: purified enzyme 50 nM, one equivalent of FlAsH
Outline: as §1

wild-type Shp2 [4] = biological target: T1, wild-type Shp2 (Homo sapiens, UniProt Q06124); assay: SDS/PAGE and fluorescence visualization of protein/FlAsH complexes; assay type: binding; conditions: 6 μM FlAsH, 2 μg enzyme, UV visualization
T1 sequence (Q06124 247-517 limits assumed): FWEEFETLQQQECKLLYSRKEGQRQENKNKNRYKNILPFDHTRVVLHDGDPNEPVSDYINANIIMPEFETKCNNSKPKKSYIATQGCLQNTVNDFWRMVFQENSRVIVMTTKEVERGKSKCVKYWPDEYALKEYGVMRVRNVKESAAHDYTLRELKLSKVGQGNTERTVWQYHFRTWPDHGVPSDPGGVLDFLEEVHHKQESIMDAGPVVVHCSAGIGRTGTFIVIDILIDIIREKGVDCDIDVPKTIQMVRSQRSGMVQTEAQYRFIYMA

wild-type PTPH-1 [5] = assay: FlAsH inhibition of purified PTP catalytic domain, pNPP assay; assay type: biochemical, human; conditions: purified enzyme 50 nM, one equivalent of FlAsH
Outline: as §1

P87C/A122C PTP1B [6] = biological target: T2, P87C/A122C PTP1B (Homo sapiens, UniProt P18031, A122C/P87C); assay: FlAsH inhibition of purified PTP catalytic domain, pNPP assay; assay type: biochemical; conditions: purified enzyme 50 nM, time-dependent
T2 sequence (P18031 3-277 P87C/A122C limits assumed): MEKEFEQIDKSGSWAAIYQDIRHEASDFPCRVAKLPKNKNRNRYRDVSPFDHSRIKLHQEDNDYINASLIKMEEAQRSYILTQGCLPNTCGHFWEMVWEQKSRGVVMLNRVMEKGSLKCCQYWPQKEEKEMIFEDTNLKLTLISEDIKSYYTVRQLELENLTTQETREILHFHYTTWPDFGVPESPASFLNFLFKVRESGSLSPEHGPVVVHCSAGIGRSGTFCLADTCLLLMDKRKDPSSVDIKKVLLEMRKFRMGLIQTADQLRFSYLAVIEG
Outline: (§2)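 No pre-incubation. pNPP at the enzyme's KM is held with 500 nM test compound or DMSO (1%) in pH 7.0 PTP buffer at 37 °C, and reactions are started by adding His6-tagged catalytic domain (50 nM). A405 is monitored continuously at 37 °C. Rates over 1-min windows are normalized to DMSO control; three independent runs are averaged and fitted as single-variable exponential decay.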

wild-type PTP1B [7] = assay: SDS/PAGE and fluorescence visualization of protein/FlAsH complexes; assay type: binding, human; conditions: 6 μM FlAsH, UV visualization
P87C PTP1B [8] = biological target: T3, P87C PTP1B (Homo sapiens, UniProt P18031, P87C); assay: FlAsH inhibition of purified PTP catalytic domain, pNPP assay; assay type: biochemical; conditions: 500 nM FlAsH, continuous pNPP assay
T3 sequence (P18031 3-277 P87C limits assumed): T2 sequence (P18031 3-277 P87C/A122C limits assumed) with C120A
Outline: as §2

P2285C/Q2320C FAP-1 [9] = assay: FlAsH inhibition of total PTP activity of crude E. coli lysates, pNPP; assay type: biochemical, human; conditions: whole-cell E. coli lysate
Outline: (§3)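 Cells are lysed by French press (~2000 psi) in 50 mM Tris pH 7.8, 500 mM NaCl, 5 mM imidazole. Clarified lysate takes compound or DMSO (1%) for 120 min at 37 °C. Total pNPP activity is normalized to DMSO.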

wild-type FAP-1 [10] = assay: as above; assay type: biochemical, human; conditions: whole-cell E. coli lysate, FlAsH concentrations that strongly inhibit the mutant
Outline: as §3

V368C Shp2 [11] = biological target: T4, V368C Shp2 (Homo sapiens, UniProt Q06124, V368C); assay: SDS/PAGE and fluorescence visualization of protein/FlAsH complexes; assay type: binding; conditions: 6 μM FlAsH, 2 μg enzyme, UV visualization, band at approximately 37 kD
T4 sequence (Q06124 247-517 V368C limits assumed): T1 sequence (Q06124 247-517 limits assumed) with V122C

V368C Shp2 [12] = biological target: T4, V368C Shp2; assay: Mass-spectrometry-based FlAsH-induced cysteine-protection assay; assay type: binding; conditions: 2.7 μM enzyme, 27 μM FlAsH, 50 mM iodoacetic acid, LC/MS/MS
Outline: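 Enzyme (2.7 μM) is incubated 30 min with 27 μM test compound or DMSO in pH 7.0 dimethylglutarate/EDTA/1 mM TCEP. Free cysteines are carboxymethylated with 50 mM iodoacetic acid (30 min), quenched with 100 mM TCEP, precipitated and gel-separated, then trypsin-digested in gel. Nano-LC/MS/MS uses HCD. Peptide precursor intensity ratios (compound/DMSO) are normalized to the mean of non-cysteine peptide ratios.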

P87C/A122C PTP1B [13] = biological target: T2, P87C/A122C PTP1B; assay: SDS/PAGE and fluorescence visualization of protein/FlAsH complexes; assay type: binding; conditions: 6 μM FlAsH, UV visualization, band at 45 kD
wild-type HePTP [14] = assay: FlAsH inhibition of total PTP activity of crude E. coli lysates, pNPP; assay type: biochemical, human; conditions: whole-cell E. coli lysate, FlAsH concentrations that strongly inhibit the mutant
Outline: as §3

wild-type Shp2 [15] = biological target: T1, wild-type Shp2; assay: FlAsH inhibition of purified PTP catalytic domain, pNPP assay; assay type: biochemical
Outline: (§4)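 Two set-ups, both using His6-tagged catalytic domain (50 nM) and pNPP in pH 7.0 3,3-dimethylglutarate buffer. In the first, enzyme is incubated with 125 nM test compound plus β-mercaptoethanol (0–1 mM), then activity is normalized to no-compound controls. In the second, there is no pre-incubation: pNPP at the enzyme's KM sits with a fixed compound level at 37 °C, enzyme starts the reaction, and A405 is followed continuously.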

P87C PTP1B [16] = biological target: T3, P87C PTP1B; assay: SDS/PAGE and fluorescence visualization of protein/FlAsH complexes; assay type: binding; conditions: 6 μM FlAsH, UV visualization
P720C/H755C PTPH-1 [17] = assay: FlAsH inhibition of total PTP activity of crude E. coli lysates, pNPP; assay type: biochemical, human; conditions: whole-cell E. coli lysate
Outline: as §3

P160C/V184C HePTP [18] = assay: FlAsH inhibition of purified PTP catalytic domain, pNPP assay; assay type: biochemical, human; conditions: purified enzyme 50 nM, one equivalent of FlAsH
wild-type PTPH-1 [19] = assay: FlAsH inhibition of total PTP activity of crude E. coli lysates, pNPP; assay type: biochemical, human; conditions: whole-cell E. coli lysate, FlAsH concentrations that strongly inhibit the mutant
Outline: as §3

wild-type FAP-1 [20] = assay: FlAsH inhibition of purified PTP catalytic domain, pNPP assay; assay type: biochemical, human; conditions: purified enzyme 50 nM, one equivalent of FlAsH
Outline: as §1

wild-type HePTP [21] = assay: as above; assay type: biochemical, human; conditions: purified enzyme 50 nM, one equivalent of FlAsH
Outline: as §1

P160C/V184C HePTP [22] = assay: FlAsH inhibition of total PTP activity of crude E. coli lysates, pNPP; assay type: biochemical, human; conditions: whole-cell E. coli lysate
V368C Shp2 [23] = biological target: T4, V368C Shp2; assay: FlAsH inhibition of purified PTP catalytic domain, pNPP assay; assay type: biochemical
Outline: as §4

[24] = 500 nM FlAsH, continuous pNPP assay, no pre-incubation

## O=C(O)c1ccccc1-c1c2ccc(=O)c([As]3SCCS3)c-2oc2c([As]3SCCS3)c(O)ccc12 [FlAsH]
P720C/H755C PTPH-1 [1]
  inhibition of phosphatase activity: novel sensitivity to FlAsH
wild-type PTP1B [2]
  effect of FlAsH on enzymatic activity: unaffected
P2285C/Q2320C FAP-1 [3]
  inhibition of phosphatase activity: drastically reduced catalytic activity
wild-type Shp2 [4]
  fluorescent band of protein/FlAsH conjugate after SDS/PAGE: not present
wild-type PTPH-1 [5]
  inhibition of phosphatase activity: not significantly inhibited
P87C/A122C PTP1B [6]
  inhibition by FlAsH: potently inhibited
wild-type PTP1B [7]
  fluorescent band of protein/FlAsH conjugate after SDS/PAGE: fail to produce strongly fluorescent bands
P87C PTP1B [8]
  time for phosphatase activity to decrease to 50% of initial rate: approximately 10 minutes
P2285C/Q2320C FAP-1 [9]
  inhibition of total PTP activity of lysate: strongly inhibited
wild-type FAP-1 [10]
  inhibition of total PTP activity of lysate: no effects
V368C Shp2 [11]
  fluorescent band of protein/FlAsH conjugate after SDS/PAGE: strongly fluorescent band
V368C Shp2 [12]
  protection of cysteines from modification by IAA: strongly protects C333, C367, and C368
P87C/A122C PTP1B [13]
  fluorescent band of protein/FlAsH conjugate after SDS/PAGE: strongly fluorescent band
wild-type HePTP [14]
  inhibition of total PTP activity of lysate: no effects
wild-type Shp2 [15]; 125 nM FlAsH, varying β-ME
  effect of β-mercaptoethanol on FlAsH's inhibitory effects: attenuates
wild-type Shp2 [15]; [24]
  time to 50% activity: ~ 11 minutes
P87C PTP1B [16]
  fluorescent band of protein/FlAsH conjugate after SDS/PAGE: fail to produce strongly fluorescent bands
P720C/H755C PTPH-1 [17]
  inhibition of total PTP activity of lysate: strongly inhibited
P160C/V184C HePTP [18]
  inhibition of phosphatase activity: drastically reduced catalytic activity
wild-type PTPH-1 [19]
  inhibition of total PTP activity of lysate: no effects
wild-type FAP-1 [20]
  inhibition of phosphatase activity: not significantly inhibited
wild-type HePTP [21]
  inhibition of phosphatase activity: not significantly inhibited
P160C/V184C HePTP [22]
  inhibition of total PTP activity of lysate: strongly inhibited
V368C Shp2 [23]; 125 nM FlAsH, varying β-ME up to 8,000 times excess
  effect of β-mercaptoethanol on potency of FlAsH inhibition: no significant changes
V368C Shp2 [23]; [24]
  time to 50% activity: ~ 7 minutes
